In ChEMBL document CHEMBL1921799, “Computationally-guided optimization of a docking hit to yield catechol diethers as potent anti-HIV agents” (J Med Chem, 2011):

Assays:
[1] = tested on: Human immunodeficiency virus 1; assay: Antiviral activity against Human immunodeficiency virus 1 3B infected in human MT2 cells assessed as protection against viral infection by MTT assay; format: functional, organism-based
In short: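 HIV-1 (IIIB or variant strains) infected into MT-2 human T-cells. The MTT colorimetric read-out measured cell viability. […] Antiviral curves used triplicate samples at each concentration, and a cytotoxicity (CC50) curve on MT-2 growth was run at the same time.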

MT2 [2] = assay: Cytotoxicity against human MT2 cells infected with HIV1 3B by MTT assay; format: cell-based
[3] = tested on: Human immunodeficiency virus 1; assay: Antiviral activity against Human immunodeficiency virus 1 NL4.3 infected in human MT2 cells assessed as inhibition of viral infection; format: functional, organism-based; conditions: Human immunodeficiency virus 1, NL4.3, MT2
In short: (§1)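 HIV-1 (IIIB or variant strains) infected into MT-2 human T-cells. The MTT colorimetric read-out measured cell viability. Antiviral curves used triplicate samples at each concentration, and a cytotoxicity (CC50) curve on MT-2 growth was run at the same time.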

[4] = tested on: Human immunodeficiency virus 1; assay: Antiviral activity against Human immunodeficiency virus 1 NL4.3 reverse transcriptase Y181C mutant infected in human MT2 cells assessed as inhibition of viral infection; format: functional, organism-based; conditions: Human immunodeficiency virus 1, NL4.3, MT2; in short: as §1
MT2 [5] = assay: (§2) Cytotoxicity against human MT2 cells infected with HIV1 NL4.3 by MTT assay; format: cell-based; conditions: mt2
[6] = tested on: Human immunodeficiency virus 1; assay: Antiviral activity against Human immunodeficiency virus 1 NL4.3 reverse transcriptase K103N and Y181C double mutant infected in human MT2 cells assessed as inhibition of viral infection; format: functional, organism-based; conditions: Human immunodeficiency virus 1, NL4.3, MT2; in short: as §1
[7] = as §2; format: cell-based; conditions: MT2 cells infected with HIV1 NL4.3

Structure (SMILES) | EC50 [1] [µM] | CC50 (MT2 [2]) [µM] | EC50 [3] [µM] | EC50 [4] [µM] | CC50 (MT2 [5]) [µM] | EC50 [6] [µM] | CC50 [7] [µM]
Cc1ccc(OCCn2ccc(=O)[nH]c2=O)c(Cc2ccccc2)c1 | 4.8 | 72 |  |  |  |  | 
O=c1ccn(CCOc2cc(Cl)cc(Cl)c2Oc2ccccc2Cl)c(=O)[nH]1 | 0.83 | 13 |  |  |  |  | 
O=c1ccn(CCOc2ccc(Cl)cc2Cc2ccccc2)c(=O)[nH]1 | 1.2 | 23 |  |  |  |  | 
O=c1ccn(CCOc2ccc(Cl)cc2Cc2ccccc2Cl)c(=O)[nH]1 | 0.62 | 28 |  |  |  |  | 
O=c1ccn(CCOc2ccc(Cl)cc2Cc2cccc(Cl)c2)c(=O)[nH]1 | 1.5 | 11 |  |  |  |  | 
O=c1ccn(CCOc2ccc(Cl)cc2Cc2ccc(Cl)cc2Cl)c(=O)[nH]1 | 2.9 | 88 |  |  |  |  | 
O=c1ccn(CCOc2ccc(Cl)cc2Cc2cc(Cl)cc(Cl)c2)c(=O)[nH]1 | 1.3 | 10 |  |  |  |  | 
O=c1ccn(CCOc2ccc(Cl)cc2Cc2cc(Cl)ccc2Cl)c(=O)[nH]1 | 0.38 | 15 |  |  |  |  | 
O=c1ccn(CCOc2ccc(Cl)cc2Cc2c(Cl)cccc2Cl)c(=O)[nH]1 | 0.31 | 49 |  |  |  |  | 
Cc1cn(CCOc2ccc(Cl)cc2Cc2ccccc2)c(=O)[nH]c1=O | 2.4 | 22 |  |  |  |  | 
O=c1[nH]c(=O)n(CCOc2ccc(Cl)cc2Cc2ccccc2)cc1F | 2.5 | 27 |  |  |  |  | 
O=c1[nH]c(=O)n(CCOc2ccc(Cl)cc2Cc2ccccc2)cc1Cl | 2.2 | 21 |  |  |  |  | 
O=c1ccn(CCOc2cc(Cl)ccc2Cc2ccccc2Cl)c(=O)[nH]1 | 0.41 | 12 |  |  |  |  | 
N#Cc1cc(C#N)cc(Oc2cc(Cl)ccc2OCCn2ccc(=O)[nH]c2=O)c1 | 0.14 | 80 | 0.14 | 21 | 77 | 2.2 | 
N#Cc1cccc(Cl)c1Oc1cc(Cl)ccc1OCCn1ccc(=O)[nH]c1=O | 0.12 | 50 |  |  |  |  | 
N#Cc1cc(Cl)cc(Oc2cc(Cl)ccc2OCCn2ccc(=O)[nH]c2=O)c1 | 0.09 | 33 | 0.09 | 6.7 | 32 | 1.2 | 
N#Cc1ccc(Cl)c(Oc2ccc(Cl)cc2OCCn2ccc(=O)[nH]c2=O)c1 | 0.1 | 60 |  |  |  |  | 
N#Cc1cc(C#N)cc(Oc2ccc(Cl)cc2OCCn2ccc(=O)[nH]c2=O)c1 | 0.046 | > 100 |  |  |  |  | 
N#Cc1cc(Cl)cc(Oc2ccc(Cl)cc2OCCn2ccc(=O)[nH]c2=O)c1 | 0.014 |  | 0.014 | 0.52 |  | 1.7 | > 100
N#Cc1cc(Cl)cc(Oc2ccc(Cl)cc2OCCn2cc(F)c(=O)[nH]c2=O)c1 | 0.013 | 17 | 0.013 | 0.62 | 13 | 1.7 | 
